# KCNK3 block = human KCNK3 channel inhibitors, primary screen, CHO cells, FluxOR thallium flux, B-score; hit rate 0.84% among 340,000; FluxOR fluorescence; hits give low values; AID 602410, 2012; B-score at 10 µM;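 active = B-score under library mean minus 4 SD, starting fluorescence ratio at most library mean plus 5 SD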;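 also: more negative B-score means stronger inhibition of thallium flux through KCNK3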
# Target sequence (O14649 whole entry, looked up): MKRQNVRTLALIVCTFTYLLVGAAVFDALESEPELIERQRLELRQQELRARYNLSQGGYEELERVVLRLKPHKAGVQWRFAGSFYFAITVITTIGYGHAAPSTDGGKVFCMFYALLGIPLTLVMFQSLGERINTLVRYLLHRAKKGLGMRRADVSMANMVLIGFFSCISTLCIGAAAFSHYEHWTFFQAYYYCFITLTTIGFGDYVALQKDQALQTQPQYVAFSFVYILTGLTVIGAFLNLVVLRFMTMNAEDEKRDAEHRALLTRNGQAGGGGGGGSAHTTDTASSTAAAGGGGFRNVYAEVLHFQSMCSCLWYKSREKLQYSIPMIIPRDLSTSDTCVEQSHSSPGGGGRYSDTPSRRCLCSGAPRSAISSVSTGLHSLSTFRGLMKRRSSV
# Kir21 block = inhibitors of mouse Kir2.1 inward-rectifier potassium channel | Inward rectifier potassium channel 2 (Mus musculus), P35561 | HEK293-Kir2.1, FluxOR thallium flux fluorescence; hits give low values | B-score at 10 µM | hit rate 0.85% among 310,000 | AID 1672, 2009;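 active = fluorescence ratio B-score at or below minus 3 SD of library scores, with starting-brightness B-score within 2 SD, cut at about -4.2 in these data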;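 also: channel flux triggered by added potassium and thallium sulfate stimulus; B-score of peak minus minimum fluorescence over baseline after thallium stimulus; more negative B-score means stronger Kir2.1 block with less thallium influx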
# KCNQ1 inh = inhibitors of human KCNQ1 channel, primary screen, cell-based, thallium flux, high-throughput. B-score at 10 µM. CHO-K1 KCNQ1, FluxOR thallium flux fluorescence; hits give high values. hit rate 1.3% among 310,000;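 active = compounds whose thallium flux B-score, printed positive for inhibition, exceeds three library SD while starting fluorescence stays within three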;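 also: channel opened by potassium depolarization with thallium stimulus after 20 min compound exposure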
# KCNK9 block = KCNK9 potassium channel inhibitors, primary screen, HEK293 cells, thallium flux; hit rate 1.2% among 310,000; AID 488922, 2010; B-score at 10 µM; FluxOR thallium flux fluorescence; hits give low values; Potassium channel subfamily K member 9 (Homo sapiens), Q9NPC2;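 active = ratio B-score over 3 SD below the library mean, with starting fluorescence within 5 SD of its mean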;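 also: negative B-score means less thallium flux so channel inhibition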
# hERG rescue = hERG rescue from dofetilide block, primary screen, cell-based, CHO-hERG, FluxOR thallium flux, dofetilide IC70; dofetilide IC70 present; activation (rescue from dofetilide block), less the hit threshold, % at 10 µM; Voltage-gated inwardly rectifying potassium channel KCNH2 (Homo sapiens), Q12809; hit rate 0.51% among 310,000; AID 1511, 2009;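 active = activation above the mean of controls blocked by dofetilide plus 5 SD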;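 also: thallium influx through hERG after potassium depolarization seen as dye fluorescence rise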
# KCNQ1 act = potentiators or activators of KCNQ1 channel, primary screen, cell-based, thallium flux, high-throughput; B-score at 10 µM; CHO-K1 KCNQ1, thallium flux FluxOR fluorescence; hits give high values; Potassium voltage-gated channel subfamily KQT member 1 (Homo sapiens), P51787; hit rate 0.35% among 310,000;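 active = fluorescence ratio B-score, a plate-corrected score, at least three library SD, with initial intensity B-score within 5 SD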
#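 System: CHO-K1 cells stably expressing KCNQ1 / Medium: assay buffer for compound exposure, DMSO matched across wells / Reagent: thallium- and potassium-containing depolarizing buffer / Compound: one concentration, matched DMSO / Incubation: 20 min compound pretreatment at room temperature / Measured by: kinetic FluxOR fluorescence, 10 s baseline plus 110 s post-stimulus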
# * hit, by the source's call; i = inactive; . = no result given. Only some compounds are listed: those with a hit (about 3.7% of all), similar ones and a draw of the others.
SMILES,KCNK3 block,Kir21 block,KCNQ1 inh,KCNK9 block,hERG rescue,KCNQ1 act
COc1ccc(Cl)cc1C(=O)NNC(=O)COC(=O)CCN=C1NS(=O)(=O)c2ccccc21,i,-2.4,i,i,-12,i
O=C(N/N=C\c1ccc(-c2ccccc2[N+](=O)[O-])o1)C1COc2ccccc2O1 (stereo not drawn),i,0.11,i,-6.8*,-20,i
COc1ccccc1NC(=O)COC(=O)Cc1c[nH]c2ccccc12,i,-1.6,i,i,-14,i
Cc1cnc(C(=O)OC(C)C(=O)NC2CCCc3ccccc32)cn1 (stereo not drawn),i,-0.45,i,i,-14,i
O=C(N/N=C/c1ccsc1)c1ccc2ccccc2n1,i,-1.6,i,i,-17,i
Cc1ccc(CN(C(=O)c2csnn2)C(C(=O)NC2CCCC2)c2ccc(C)o2)cc1 (stereo not drawn),i,0.49,i,-6.8*,-10,i
O=[N+]([O-])c1ccc(N2CCN(c3cccc(Cl)c3)CC2)nc1,i,0.69,i,-6.6*,-3,i
Cc1nn(-c2ccccc2)c(C)c1NC(=O)COC(=O)c1cc([N+](=O)[O-])ccc1NCCO,i,1.7,i,i,-21,i
CCN1CCN(Cc2c(O)ccc3c2O/C(=C\C=C\c2ccccc2OC)C3=O)CC1,i,-10,6*,i,-31,i
O=C1NC(=Nc2ccccc2Cl)S/C1=C\c1cccc([N+](=O)[O-])c1O,i,0,6*,i,-13,i
Cc1noc(C)c1CSc1ncnc2sc3c(c12)CCCCC3,i,-0.14,i,i,35*,11*
CCOc1ccc(-c2cnc(NCc3cccc4ccccc34)n2CCOC)cc1,-9.5*,-1.6,10*,i,-30,i
Cc1onc(-c2ccccc2)c1C(=O)NC(=S)Nc1sc2c(c1C#N)CCC(C)C2 (stereo not drawn),i,-0.03,i,i,15*,21*
O=C(NCC1CCCO1)/C(=C\c1ccccc1F)NC(=O)c1ccccc1 (stereo not drawn),i,-0.39,i,i,-6,i
Cc1noc(C)c1CSc1nnc2scc(-c3ccccc3)n12,i,-5.2*,i,i,-7,i
Cc1ccc(S(=O)(=O)N2CCCN(C(=O)c3cc4ccccc4[nH]3)CC2)cc1,i,-2.9,i,i,-8,i
CCOc1ccc(-c2cc(C(=O)OC)[nH]n2)cc1,i,0.34,i,i,9.4*,i
CCOC(=O)CN1NC2(CCC(C(C)(C)C)CC2)NC1=S (stereo not drawn),i,-0.1,i,i,8.7*,i
O=C1c2ccccc2C2(c3ccccc3)NCCCN12 (stereo not drawn),i,-0.48,i,i,-16,i
CC(C)(C)c1nc(SCC(=O)NCc2cccs2)c2ccccc2n1,i,-2,i,i,-20,i
Fc1ccc(Cn2cccc2C2=NC(c3ccccc3)CO2)cc1 (stereo not drawn),i,-5.9*,i,i,-11,i
COC(=O)c1sccc1NC(=S)N1CCN(c2ccccc2)CC1,i,0.13,i,i,-6,i
CN(C(=O)CCn1c(=S)oc2ccccc21)c1ccc(F)cc1,i,-5.6*,i,i,-12,i
c1ccc(COc2ccccc2CNC2CCCC2)cc1,i,-2.9,i,i,-14,i
COc1ccccc1NC(=O)c1cc(Br)ccc1Cl,i,-0.66,i,i,-11,i
SMILES,KCNK3 block,Kir21 block,KCNQ1 inh,KCNK9 block,hERG rescue,KCNQ1 act
Cn1cc([N+](=O)[O-])c(C(=O)N/N=C/c2ccccc2)n1,i,2.2,i,i,4.7*,i
CCn1nc(C)c(Br)c1C(=O)Sc1ccccc1Cl,i,0.67,i,i,-12,i
O=C(COCc1ccccc1)N[C@@H]1c2ccccc2CC[C@@H]1OCc1ccccc1,i,.,.,.,.,.
Cn1c(N)nc2nc[nH]c2c1=S,i,.,.,.,.,.
CC(C)(C)NC(=O)C(c1cccs1)N(Cc1ccco1)C(=O)c1csnn1 (stereo not drawn),i,-2.6,i,i,-8,i
O=C(COc1ccccc1F)N1CCCc2ccccc21,i,1.9,i,i,-7,i
Cc1cc(NC(=O)C2CC(=O)N(c3ccc(F)cc3)C2)no1 (stereo not drawn),i,-0.77,i,i,-3,i
COc1ccc(C[C@H]2CN3C(=NC[C@@H]3C(C)C)N2CCNC(=O)c2ccc(C)c(Br)c2)cc1,i,-6.5*,i,i,-18,i
CCn1c2ccccc2c2cc(/C=N/NC(=O)c3ccc(O)cc3)ccc21,i,-4.4*,i,i,-9,i
COC(=O)c1cnn2c(C(F)(F)F)cc(-c3ccccc3)nc12,i,-0.07,i,i,5.2*,i
C=CCNCC(O)COc1ccc(C(C)=O)cc1OC (stereo not drawn),i,0.32,i,i,-9,i
CC1(C)CC[C@]2(CO)[C@@H](O)C[C@]3(C)C(=CCC4[C@@]5(C)CC[C@H](O)C(C)(C)C5CC[C@]43C)[C@@H]2C1 (stereo partly drawn),.,0.6,i,i,0,34*
CS(=O)(=O)n1nc(-c2ccc(Cl)cc2)nc1N,i,0.73,i,i,-8,i
CC(CNC(=O)CCS(=O)(=O)c1ccc2c(c1)NC(=O)CO2)c1ccccc1 (stereo not drawn),i,0.06,i,i,-2,i
N#Cc1nc(COc2ccc(Cl)cc2)oc1N1CCCCCC1,-8.7*,.,.,.,.,.
O=C(COc1ccc2ccccc2c1)Nc1cccnc1Cl,i,-1.8,i,i,-3,i
Cc1noc(NC(=O)c2ccc(Cl)cc2)c1Cl,i,0.05,i,i,-5,i
O=C(Nc1ccccc1Oc1ccccc1)c1ccccc1F,i,-0.44,i,i,-12,i
O=C(NC(=S)N1CCc2ccccc21)c1ccccc1Cl,i,-0.57,i,i,31*,24*
O=C(NC(=S)Nc1ccccc1N1CCCC1)c1cccs1,i,-1.4,i,i,3,17*

# High-throughput results deposited in PubChem by Johns Hopkins Ion Channel Center.
